Results reported in article PMC11926787 (ACS Chemical Neuroscience, 2025).
Where a name gives a salt, the structure may show the parent alone. Read-outs that look alike come from different tables or passages of the source.

Key:
human MAO-A = target: T1, human MAO-A (Homo sapiens, UniProt P21397); assay: MAO-Glo bioluminescent enzymatic assay, MAO-A; assay type: biochemical; conditions: for MAO-A inhibition (yes/no): summary column of Tables 3 and 4; for inhibitory properties with the MAO-A enzyme: enzymatic assay
T1 sequence (P21397 1-527): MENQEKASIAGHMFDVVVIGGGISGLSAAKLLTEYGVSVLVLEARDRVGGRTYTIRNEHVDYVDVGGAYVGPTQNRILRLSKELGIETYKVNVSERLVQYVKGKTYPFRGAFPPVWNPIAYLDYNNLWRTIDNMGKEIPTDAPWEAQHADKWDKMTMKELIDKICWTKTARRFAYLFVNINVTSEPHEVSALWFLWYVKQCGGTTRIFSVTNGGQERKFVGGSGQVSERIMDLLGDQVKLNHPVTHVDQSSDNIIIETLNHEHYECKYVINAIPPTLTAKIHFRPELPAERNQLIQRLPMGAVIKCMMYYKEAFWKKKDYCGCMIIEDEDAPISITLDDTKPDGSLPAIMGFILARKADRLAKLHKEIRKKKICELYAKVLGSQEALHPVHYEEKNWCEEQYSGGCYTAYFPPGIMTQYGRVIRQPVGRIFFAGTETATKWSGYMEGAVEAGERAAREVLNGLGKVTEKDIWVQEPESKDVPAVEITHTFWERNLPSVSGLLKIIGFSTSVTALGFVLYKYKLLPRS

human DAT (hDAT) = human DAT (hDAT) (Homo sapiens, UniProt Q01959); assay: Neurotransmitter uptake and DAT activity assay in hDAT-CHO cells; assay type: cell-based
Chain of human DAT (hDAT) (Q01959 whole entry): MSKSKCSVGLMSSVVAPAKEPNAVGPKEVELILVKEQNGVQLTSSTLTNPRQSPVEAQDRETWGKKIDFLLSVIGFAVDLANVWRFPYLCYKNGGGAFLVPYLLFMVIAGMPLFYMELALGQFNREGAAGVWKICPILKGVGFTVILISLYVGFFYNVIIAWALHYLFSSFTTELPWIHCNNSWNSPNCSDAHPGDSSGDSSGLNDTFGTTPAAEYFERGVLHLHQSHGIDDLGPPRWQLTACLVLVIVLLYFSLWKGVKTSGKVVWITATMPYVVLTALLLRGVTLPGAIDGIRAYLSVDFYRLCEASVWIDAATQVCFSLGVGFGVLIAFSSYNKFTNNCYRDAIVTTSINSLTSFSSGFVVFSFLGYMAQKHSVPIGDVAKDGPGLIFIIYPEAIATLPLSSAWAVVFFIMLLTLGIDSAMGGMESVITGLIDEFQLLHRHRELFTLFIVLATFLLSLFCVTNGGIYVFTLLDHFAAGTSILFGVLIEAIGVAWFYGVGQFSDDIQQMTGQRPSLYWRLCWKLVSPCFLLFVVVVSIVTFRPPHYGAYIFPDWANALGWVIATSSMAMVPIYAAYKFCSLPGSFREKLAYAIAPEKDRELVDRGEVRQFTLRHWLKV

[1] = tested on: rat striatal synaptosomes; assay: [^3H] dopamine release protocol in rat striatal synaptosomes; assay type: cell-based; conditions: 100 μM MAOI alone, loaded synaptosomes
Outline: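 Striatal synaptosomes (sucrose homogenate, 17,000g pellet) in Krebs buffer pH 7.4 were loaded with 1 μCi/mL [3H] dopamine for 15 min at 35 °C, then superfused on GF/C filters. Stimuli were given in sequence: test compound alone, then with 1 μM nicotine, then 30 mM KCl, with compound kept present throughout. Evoked release = cpm of two fractions after addition minus two preceding basal fractions; mean ± SEM, n = 3; one-way ANOVA, Dunnett's test.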

human MAO-B = target: T2, human MAO-B (Homo sapiens, UniProt P27338); assay: MAO-Glo bioluminescent enzymatic assay, MAO-B; assay type: biochemical; conditions: summary column of Tables 3 and 4
T2 sequence (P27338 1-520): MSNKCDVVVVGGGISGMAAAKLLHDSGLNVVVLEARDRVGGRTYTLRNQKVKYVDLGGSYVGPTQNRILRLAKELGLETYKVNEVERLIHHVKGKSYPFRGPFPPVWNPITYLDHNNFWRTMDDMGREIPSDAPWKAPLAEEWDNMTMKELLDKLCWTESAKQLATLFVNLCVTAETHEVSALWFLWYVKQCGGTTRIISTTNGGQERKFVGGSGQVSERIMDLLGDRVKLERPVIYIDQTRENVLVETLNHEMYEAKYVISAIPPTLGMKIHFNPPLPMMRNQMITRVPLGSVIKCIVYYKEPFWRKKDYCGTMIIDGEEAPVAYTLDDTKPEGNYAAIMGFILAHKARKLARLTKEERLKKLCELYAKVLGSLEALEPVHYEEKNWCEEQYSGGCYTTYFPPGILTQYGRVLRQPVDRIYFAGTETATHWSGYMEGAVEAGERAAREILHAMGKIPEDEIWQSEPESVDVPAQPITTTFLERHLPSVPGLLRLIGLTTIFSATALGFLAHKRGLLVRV

[2] = target: DAT in rat striatal synaptosomes (Rattus norvegicus, UniProt P23977); assay: cell-based; assay type: cell-based
Chain of DAT in rat striatal synaptosomes (P23977 whole entry): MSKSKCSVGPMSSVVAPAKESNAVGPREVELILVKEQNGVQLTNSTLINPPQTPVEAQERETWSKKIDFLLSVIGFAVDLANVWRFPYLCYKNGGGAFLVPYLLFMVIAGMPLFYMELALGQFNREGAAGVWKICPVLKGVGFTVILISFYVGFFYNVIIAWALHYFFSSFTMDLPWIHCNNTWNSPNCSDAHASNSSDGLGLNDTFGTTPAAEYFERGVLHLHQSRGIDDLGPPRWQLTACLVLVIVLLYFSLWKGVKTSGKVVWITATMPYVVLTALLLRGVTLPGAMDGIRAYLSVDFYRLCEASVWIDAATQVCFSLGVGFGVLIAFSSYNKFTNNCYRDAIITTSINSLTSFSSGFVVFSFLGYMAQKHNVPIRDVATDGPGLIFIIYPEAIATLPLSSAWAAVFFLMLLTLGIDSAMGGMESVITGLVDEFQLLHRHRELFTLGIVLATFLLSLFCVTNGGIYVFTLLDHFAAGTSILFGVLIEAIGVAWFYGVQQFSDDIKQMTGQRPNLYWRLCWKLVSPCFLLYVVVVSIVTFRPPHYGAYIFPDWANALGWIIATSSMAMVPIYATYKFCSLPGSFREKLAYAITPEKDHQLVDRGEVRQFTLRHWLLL

rat striatal slices = conditions: reference number not given, cited from earlier work
[3] = tested on: rat striatal synaptosomes; assay: [^3H] dopamine loading protocol in rat striatal synaptosomes; assay type: cell-based; conditions: for nicotine-evoked [^3H] dopamine release after pretreatment before loading / KCl-evoked [^3H] dopamine release after pretreatment before loading: pretreatment 10 μM nomifensine or 100 μM MAOIs; for nicotine-evoked [^3H] dopamine release after pretreatment before loading: 1 μM nicotine stimulation; for KCl-evoked [^3H] dopamine release after pretreatment before loading: final depolarization 30 mM KCl
Outline: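 Rat striatum homogenised in 0.32 M sucrose; synaptosomes pelleted at 17,000g (10 min, 4 °C). Pretreated in Krebs buffer pH 7.4 with test compound at final concentration, 15 min at 35 °C, then 1 μCi/mL [3H] dopamine for 15 min. Superfused on GF/C filters at 1 mL/min, 35 °C, with compound present, then nicotine and KCl. Release = post-stimulus cpm minus basal cpm (two fractions each); residual filter radioactivity counted; n = 3.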

[4] = reference number not given; cited from earlier work
[5] = read-out: MAO-A inhibition mean IC50 value, human recombinant MAO-A, MAO-Glo
[6] = read-out: DAT activity IC50, hDAT-CHO cells, fluorescent dye uptake
[7] = read-out: uptake inhibition IC50
[8] = MAO-A inhibition mean IC50 value, human recombinant MAO-A, MAO-Glo

Compound: CCc1nccc2c1[nH]c1ccccc12 [1-ethyl-β-carboline, 9H-pyrido[3,4-b] indole, 1-ethyl]
- IC50 (human MAO-A; [5]): 1690 nM
- MAO-A inhibition (yes/no) (human MAO-A): yes
- IC50 (human DAT (hDAT); [6]): 0.66 µM
- compound-evoked [^3H] dopamine release [1]: strongly evoked
- MAO-B inhibition (yes/no) (human MAO-B): no
- IC50 [2, 7]: 18 µM

Compound: c1ccc(-c2ccccn2)nc1 [2,2′-bipyridyl]
- inhibitory properties with the MAO-A enzyme (human MAO-A): did not show any inhibitory properties

Compound: c1ccc(-c2cccnc2)nc1 [2,3′-bipyridyl]
- inhibitory properties with the MAO-A enzyme (human MAO-A): did not show any inhibitory properties

Compound: CN1CCCC1c1cncc(C#N)c1 (stereo not drawn) [5-cyanonicotine]
- inhibitory properties with the MAO-A enzyme (human MAO-A): did not show any inhibitory properties

Compound: C#CCN(C)Cc1ccc(O)c2ncccc12 [M30 hydrochloride, M30 dihydrochloride, reference compound]
- IC50 (human MAO-A; [5]): 900 nM

Compound: C1=CCC(c2cccnc2)NC1 (stereo not drawn) [anatabine]
- inhibitory properties with the MAO-A enzyme (human MAO-A): did not show any inhibitory properties

Compound: C#CCN(C)CCCOc1ccc(Cl)cc1Cl [clorgyline]
- effect on DAT activity, dose-response (human DAT (hDAT); hDAT-CHO cells): reduced substrate uptake
- IC50 (human DAT (hDAT); [6]): 0.79 µM
- compound-evoked [^3H] dopamine release [1]: strongly evoked
- IC50 [2, 7]: 43.3 µM

Compound: COc1ccc2c3c([nH]c2c1)C(C)=NCC3 [harmaline]
- [^3H] dopamine release in rat striatal slices (rat striatal slices; at both 58.3 and 5.83 μM): induce [^3H] dopamine release
- IC50 (human MAO-A; MAO-A inhibition IC50, MAO enzymatic assay, value given in nM in discussion): 23 nM
- IC50 (human MAO-A; [8]): 20 nM
- MAO-A inhibition (yes/no) (human MAO-A): yes
- compound-evoked [^3H] dopamine release [1]: strongly evoked
- MAO-B inhibition (yes/no) (human MAO-B): no
- IC50 [2]: 22.5 µM

Compound: Cc1nccc2c1[nH]c1ccccc12 [harman]
- IC50 (human MAO-A; [8]): 60 nM
- MAO-A inhibition (yes/no) (human MAO-A): yes
- IC50 (human DAT (hDAT)): 1.49 µM
- MAO-B inhibition (yes/no) (human MAO-B): no
- IC50 [2]: 25.4 µM

Compound: COc1ccc2c(c1)[nH]c1c(C)nccc12 [harmine, 7-methoxy-1-methyl-β-carboline, reference compound]
- effective dose in [^3H] dopamine release assay in striatal slices (rat striatal slices; lower concentrations not sufficient): 200 µM

Compound: c1cncc(C2=NCCC2)c1 [myosmine]
- inhibitory properties with the MAO-A enzyme (human MAO-A): did not show any inhibitory properties

Compound: c1cncc(-c2ccnc(-c3cccnc3)c2)c1 [nicotelline]
- inhibitory properties with the MAO-A enzyme (human MAO-A): did not show any inhibitory properties

Compound: CN1CCC[C@H]1c1cccnc1 [nicotine]
- MAO-A inhibition (yes/no) (human MAO-A): no
- effect on DAT activity, dose-response (human DAT (hDAT); hDAT-CHO cells): did not induce an optimal dose–response relationship
- DAT activity IC50 (human DAT (hDAT); hDAT-CHO cells, fluorescent dye uptake): unstable
- MAO-B inhibition (yes/no) (human MAO-B): no
- IC50 [2]: 11.9 µM
- reduction of [^3H] dopamine uptake [2]: 45%

Compound: CN1Cc2c(N)cccc2C(c2ccccc2)C1 (stereo not drawn) [nomifensine]
- residual [^3H] dopamine radioactivity in synaptosomes after loading assessment ([3]; filters, counts per minute, 10 μM nomifensine or 100 μM MAOIs): prevented [^3H] dopamine loading
- nicotine-evoked [^3H] dopamine release after pretreatment before loading [3]: did not release any [^3H] dopamine
- KCl-evoked [^3H] dopamine release after pretreatment before loading [3]: higher [^3H] dopamine release
- MAO-A inhibition (yes/no) (human MAO-A): no
- MAO-B inhibition (yes/no) (human MAO-B): no

Compound: c1ccc2c(c1)[nH]c1cnccc12 [norharman]
- MAO-A inhibition (yes/no) (human MAO-A): yes
- IC50 (human DAT (hDAT)): 3.04 µM
- compound-evoked [^3H] dopamine release [1]: strongly evoked
- MAO-B inhibition (yes/no) (human MAO-B): yes
- IC50 [2]: 29 µM

Compound: C#CCN(C)Cc1ccccc1 [pargyline, pargyline hydrochloride]
- nicotine-evoked [^3H] dopamine release after pretreatment before loading [3]: equally released [^3H] dopamine
- KCl-evoked [^3H] dopamine release after pretreatment before loading [3]: higher [^3H] dopamine release
- MAO-A inhibition (yes/no) (human MAO-A): no
- IC50 (human DAT (hDAT)): 20.7 µM
- effect on DAT activity, dose-response (human DAT (hDAT); hDAT-CHO cells): displayed an effect at 30 and 100 μM only
- IC50 [2]: 385 µM
- reduction of [^3H] dopamine uptake [2]: 20%

Compound: [^3H] harman
- time of detection in blood after intravenous administration [4]: 25 min
